Here are results for one compound from ChEMBL document CHEMBL1137646, “Intracellular metabolism and persistence of the anti-human immunodeficiency virus activity of 2',3'-didehydro-3'-deoxy-4'-ethynylthymidine, a novel thymidine analog” (Antimicrob Agents Chemother, 2007).

Each structure is given as a SMILES string.

For data set [1], the system named is CCRF-CEM. The experiment in a line: Drug metabolism in human CEM cells assessed as radioactive zidovudine monophosphate accumulation at 2 uM assessed per 10^6 cells. The format is ADME, cell-based. Particulars: TDE = time-dependent effect; call rule not given here. The procedure, abridged: (§1)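 CEM cells (2 x 10^7/ml) in RPMI 1640 with 10% dialyzed FBS were incubated at 37°C with 2 µM [3H]analog (75 mCi/mmol) and harvested at 2, 4, 8, 12, 16 and 24 h. Cells were washed in ice-cold PBS with 20 µM dipyridamole and extracted with 15% TCA. Neutralized extracts were separated on a Partisil SAX column with an H2O to 300 mM potassium phosphate gradient and radiometric detection, reported as pmol/10^6 cells, mean ± SD of three experiments.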

Data set [2] has as its system CCRF-CEM. The data set can be described thus: Drug metabolism in human CEM cells assessed as radioactive zidovudine triphosphate accumulation at 2 uM assessed per 10^6 cells. Format: ADME, cell-based. Particulars: TDE = time-dependent effect. The procedure, abridged:
as §1

The test system of data set [3] is CCRF-CEM. The data set can be described thus: Drug metabolism in human CEM cells assessed as radioactive stavudine diphosphate accumulation at 2 uM assessed per 10^6 cells. The settings on record: TDE = time-dependent effect. The format is ADME, cell-based. The method in brief:
as §1

Data set [4] has as its system CCRF-CEM. The experiment in a line: Drug metabolism in human CEM cells assessed as radioactive stavudine triphosphate accumulation at 2 uM assessed per 10^6 cells. The settings on record: TDE = time-dependent effect. Format: ADME, cell-based. The procedure, abridged:
as §1

The subject of data set [5] is CCRF-CEM. The experiment in a line: Drug metabolism in human CEM cells assessed as radioactive 2', 3'-didehydro-3'-deoxy-4'-ethynylthymidine triphosphate accumulation after 12 hrs assessed per 10^6 cells. The format is ADME, cell-based. The procedure, abridged: as §1
Data set [6] concerns RKO. The experiment in a line: Drug metabolism in doxycyclin-induced Tet-On gene expressing human RKO cells producing thymidylate kinase assessed as increase in radioactive 2', 3'-didehydro-3'-deoxy-4'-ethynylthymidine diphosphate accumulation at 2 uM after 16 hrs assessed per 10^6 cells by HPLC analysis relative to control. Format: ADME, cell-based. The method in brief: (§2)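 TMPK Tet-On RKO cells were seeded at 5 x 10^5 per dish with doxycycline at 0, 50 or 3,000 ng/ml for 48 or 72 h, then pulsed for 16 h with 2 µM [5'-3H]4'-Ed4T (478 mCi/mmol). After a cold PBS wash containing 20 µM dipyridamole, cells were extracted with 15% TCA and neutralized with trioctylamine/trichlorotrifluoroethane. Metabolites were quantified by radio-HPLC as pmol/10^6 cells, n=3.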

Data set [7] concerns RKO. The experiment in a line: Drug metabolism in doxycyclin-induced Tet-On gene expressing human RKO cells producing thymidylate kinase assessed as increase in radioactive 2', 3'-didehydro-3'-deoxy-4'-ethynylthymidine triphosphate accumulation at 2 uM after 16 hrs assessed per 10^6 cells by HPLC analysis relative to control. The format is ADME, cell-based. The procedure, abridged: as §2

Data set [8] relates to CCRF-CEM. The experiment in a line: Stability in human CEM cells assessed as intracellular radioactive phosphorylated metabolite accumulation at 2 uM incubated for 24 hrs measured after 8 hrs of compound removal assessed per 10^6 cells. Format: ADME, cell-based. The method in brief:
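CEM cells were loaded with 2 µM [3H]analog (75 mCi/mmol) for 24 h, washed, and resuspended in drug-free medium. Intracellular metabolites were then measured by SAX-HPLC with radiometric detection at 0, 2, 4, 8, 12 and 24 h after removal. Values are pmol/10^6 cells, mean ± SD of three experiments.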

In data set [9] the test system is Human immunodeficiency virus 1. The data set can be described thus: Antiviral activity against 0.1 MOI HIV1 3B in 24 hrs pretreated human TZM-b1 cells infected 0 hr post drug removal assessed as inhibition of viral replication at 3 uM measured 24 hrs postinfection by luciferase assay. Format: functional. Particulars: Human immunodeficiency virus 1, 3B. The procedure, abridged:
(§3)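 TZM-bl cells were plated in phenol red-free RPMI 1640, allowed to adhere 15–18 h at 37°C, then exposed to a range of drug concentrations for 24 h. Medium was changed to remove extracellular drug, and cells were infected with HIV-1 IIIB (MOI 0.1) at 0, 24 or 48 h after removal. Luciferase was read 24 h post-infection with uninfected-cell background subtracted, in quintuple wells, and expressed relative to no-drug wells.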

In data set [10] the test system is Human immunodeficiency virus 1. The experiment in a line: Antiviral activity against 0.1 MOI HIV1 3B in 24 hrs pretreated human TZM-b1 cells infected 0 hr post drug removal assessed as inhibition of viral replication at 5 uM measured 24 hrs postinfection by luciferase assay. The format is functional. Particulars: Human immunodeficiency virus 1, 3B. The procedure, abridged:
as §3

Broadly, the inhibition is the relative decrease from the control value, in per cent.

For the compound `C#C[C@@]1(CO)C=C[C@H](n2cc(C)c(=O)[nH]c2=O)O1` [CENSAVUDINE], the Activity entry with CCRF-CEM [1] is “tde”; in the data set with CCRF-CEM [2] it was “tde”; with CCRF-CEM [3] it was “tde”; with CCRF-CEM [4], “tde”; in the data set on CCRF-CEM [5], “Dose-dependent effect”. Moreover, the “fold change (FC)” value in the data set with RKO [6] and in the data set on RKO [7] was 3 in each case. The Stability with CCRF-CEM [8] was 1.07 pmol. In addition, in data set [9], the inhibition at 3 µM came out at 50%. In data set [10], the inhibition at 5 µM worked out at 50%.
